These results are taken from ChEMBL document CHEMBL1156509, “Survival in the presence of antifungals: genome-wide expression profiling of Aspergillus niger in response to sublethal concentrations of caspofungin and fenpropimorph” (2007).

Molecules are shown by their SMILES. Activity calls are given as the source filed them.

Assay [1] relates to Aspergillus niger. Briefly: Antifungal activity against Aspergillus niger JvD1.1 at 104.2 ug/mL by microtiter plate. Type of assay: functional, organism-based. The method, boiled down: (§1)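 Reporter conidia (2×10^4 per well) were pre-grown 6 h at 37 °C in 2× CM in glass-bottom plates. An equal volume of a 2-fold dilution series (seven concentrations) was added, then 3 h at 30 °C. Medium was discarded and adherent germlings imaged. Growth inhibition was scored 0/1/2 from hyphal length.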

In assay [2] the test system is Aspergillus niger. Briefly: Induction of GFP tagged PagsA expression in Aspergillus niger JvD1.1 at 104.2 ug/mL by fluorescence microscopy. Type of assay: functional, organism-based. The method, boiled down: (§2)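 agsA promoter-GFP reporters, cytoplasmic (JvD1.1) or nuclear H2B-targeted (RD6.47). Germlings pre-grown 6 h at 37 °C in 2× CM, exposed 3 h at 30 °C to seven 2-fold dilutions. GFP levels were scored by fluorescence microscopy as 0 (basal), 1 (intermediate) or 2 (high). Controls: gpdA-H2B-GFP strain MA26.1 (positive), N402 (negative).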

In assay [3] the test system is Aspergillus niger. Briefly: Induction of GFP tagged PagsA-H2B expression in Aspergillus niger RD6.47 at 104.2 ug/mL by fluorescence microscopy. Type of assay: functional, organism-based. A digest of the protocol: as §2
For assay [4], the system named is Aspergillus niger. Briefly: Antifungal activity against Aspergillus niger RD6.47 at 104.2 ug/mL by microtiter plate. Type of assay: functional, organism-based. A digest of the protocol:
as §1

The test system of assay [5] is Aspergillus niger. The experiment in a line: Effect on morphological changes in Aspergillus niger N402 germlings assessed as tip swelling at 5 ug/mL after 5 hrs. Format: functional, organism-based.
The test system of assay [6] is Aspergillus niger. The experiment in a line: Effect on morphological changes in Aspergillus niger N402 germlings assessed as germ tube elongation and branching at 5 ng/mL after 5 hrs. Type of assay: functional, organism-based. A digest of the protocol: (§3)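 Compound or water control was added, then 1 h more at 37 °C. Adherent germlings were scored by microscopy, at least 50 per sample, as branched or unbranched. Branching index = branched/total germlings.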

In assay [7] the test system is Aspergillus niger. The experiment in a line: Effect on morphological changes in Aspergillus niger N402 germlings assessed as germ tube elongation and branching at 5 ug/mL after 5 hrs. Type of assay: functional, organism-based. A digest of the protocol:
as §3

In assay [8] the test system is Aspergillus niger. Briefly: Effect on morphological changes in Aspergillus niger N402 germlings assessed as branching index at 50 ug/mL. Type of assay: functional.
Assay [9] relates to Aspergillus niger. Briefly: Induction of agsA expression in Aspergillus niger N402 germlings. Format: functional, organism-based. The method, boiled down:
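RNA from 1 h-treated N402 bioreactor germlings (5 h pre-growth, FM pH 3, 37 °C) was hybridised to A. niger Affymetrix arrays, biological duplicate. Data were normalised; differential expression was taken as at least 1.5-fold change with p cutoff 0.05. Northern blots on the same RNA were used for validation.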

Assay [10] has as its system Aspergillus niger. Briefly: Effect on morphological changes in Aspergillus niger N402 germlings assessed as increase in germ tube. Type of assay: functional, organism-based. The method, boiled down: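 Bioreactor: 5×10^9 N402 conidia in 5 l fermentation medium, pH 3 controlled, 37 °C, 250 rpm. Compound in water (or water alone) added at 5 h, then 1 h further cultivation. At least 200 germlings per run were counted for germ tubes per germling and subapical branches. Mean ± S.D. from two independent runs.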

For assay [11], the system named is Aspergillus niger. Briefly: Effect on morphological changes in Aspergillus niger N402 germlings assessed as tip swelling at 0.9 ug/mL after 5 hrs. Format: functional, organism-based.
The test system of assay [12] is Aspergillus niger. Briefly: Effect on morphological changes in Aspergillus niger N402 germlings assessed as germ tube elongation and branching at 0.9 ug/mL after 5 hrs. Type of assay: functional, organism-based. A digest of the protocol: as §3
Assay [13] relates to Aspergillus niger. Briefly: Effect on morphological changes in Aspergillus niger N402 germlings assessed as tip swelling at 5 ng/mL after 5 hrs. Format: functional, organism-based.
In assay [14] the test system is Aspergillus niger. The experiment in a line: Induction of crhD gene expression in Aspergillus niger by microarray analysis relative to control. Format: functional. A digest of the protocol: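 A. niger N402 conidia (5×10^9) grown in 5 L fermentation medium in a bioreactor at 37 °C, pH 3, 250 rpm. Drug in distilled H2O or H2O alone added at 5 h; mycelium harvested by filtration 1 h later and frozen in liquid nitrogen. cRNA hybridized to Affymetrix A. niger GeneChips, two independent bioreactor runs per condition; normalized, ≥1.5-fold change at p 0.05 cutoff.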

Assay [15] deals with Aspergillus niger. Briefly: Effect on increase sub apical branching in Aspergillus niger N402 germlings assessed as branching index at 5 ug/mL after 5 hrs. Type of assay: functional. A digest of the protocol: as §3

On to `Fc1ccc([C@]2(Cn3cncn3)O[C@H]2c2ccccc2Cl)cc1`, for which the outcome in [1], in [2], in assay [3] and in assay [4] was inactive.

On to `C[C@@H]1C[C@@H]([C@H](O)CC2CC(=O)NC(=O)C2)C(=O)[C@@H](C)C1`, for which the result in [1] and in assay [4] was Active. Besides, the outcome in [2] and in assay [3] was inactive.

In the case of `CN(C/C=C/C#CC(C)(C)C)Cc1cccc2ccccc12`, the outcome in assay [2] and in assay [3] was Active.

As for `CC(Cc1ccc(C(C)(C)C)cc1)CN1C[C@@H](C)O[C@@H](C)C1` (stereo partly drawn) [FENPROPIMORPH], the outcome in [5], in [6], in assay [7], in assay [9], in assay [10] and in assay [1] was Active. Further, the outcome in assay [11], in assay [2], in assay [12], in [13], in assay [3] and in assay [4] was Active. Also, the Activity in [8] was 30.5%; in [15], 33%. Also, the “fold change (FC)” value in assay [14] came to 1.51.

On to `COC(=O)N(OC)c1ccccc1COc1ccn(-c2ccc(Cl)cc2)n1`, for which the outcome in assay [1] and in assay [4] was Active. For the same compound, the outcome in [2] and in assay [3] was inactive.

Consider `CCCCCCC(=O)CCCCCC/C=C/C[C@@H](O)[C@H](O)[C@@](N)(CO)C(=O)O`, for which the outcome in assay [1], in [2], in [3] and in [4] was inactive.
